The campaign covered roughly 2,900 compounds. About 1,300 (45%) were called active. The set was probably picked from earlier hits. Only a sample is shown. A number with no mark means an inactive call.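 The calls were made as follows: active = mean inhibition over the triplicate runs exceeds the activity threshold set in the earlier primary screen (cut at about 20% in these data); inactive = the rest.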
target: Disintegrin and metalloproteinase domain-containing protein 10 (Homo sapiens) (UniProt O14672); test: ADAM10 inhibitors, counter-screen for ADAM17 exosite inhibitor project, biochemical, FRET, human ADAM10 (AID 743256); conditions: recombinant ADAM10, EDANS/DABCYL FRET peptide cleavage, 3 h; at 6.95 µM; active compounds read high;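 also: 0% = DMSO wells and 100% = marimastat wells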
Sequence (O14672 214-748 limits assumed): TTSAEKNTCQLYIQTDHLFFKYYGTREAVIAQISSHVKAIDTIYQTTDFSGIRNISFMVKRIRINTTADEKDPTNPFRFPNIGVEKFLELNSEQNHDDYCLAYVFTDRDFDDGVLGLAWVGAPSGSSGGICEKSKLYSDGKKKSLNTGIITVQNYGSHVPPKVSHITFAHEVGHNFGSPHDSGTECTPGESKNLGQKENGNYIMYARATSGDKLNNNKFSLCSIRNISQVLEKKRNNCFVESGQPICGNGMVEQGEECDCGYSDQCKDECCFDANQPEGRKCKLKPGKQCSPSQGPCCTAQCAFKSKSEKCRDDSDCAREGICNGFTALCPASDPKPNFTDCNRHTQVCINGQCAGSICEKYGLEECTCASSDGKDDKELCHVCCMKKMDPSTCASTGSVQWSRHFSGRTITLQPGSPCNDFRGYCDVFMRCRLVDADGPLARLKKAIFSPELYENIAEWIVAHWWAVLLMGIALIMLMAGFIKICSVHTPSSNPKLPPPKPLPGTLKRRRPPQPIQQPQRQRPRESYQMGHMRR
Summary of the method: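 System: human ADAM10 metalloprotease enzyme in a cell-free biochemical assay; amount: enzyme 2X stock at 20 nM; signal: FRET fluorescence readout; also added: EDANS/DABCYL DM2 peptide, 2X stock 20 µM; control set: 1 µM marimastat (high) and DMSO (low); times: 30 min plus 3 h, 25 °C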

| SMILES | inhibition |
| --- | --- |
| COc1ccc(CC(N)c2csc(NC(=O)NC(c3ccccc3)c3ccccc3)n2)cc1 (stereo not given) | 5.76% |
| Cc1ccc(OCCOCCOc2ccc(Br)cc2/C=N\NC(=O)c2ccncc2)cc1 | 13.6% |
| N#C/C(=C/c1ccc(N2CCCCC2)o1)C(=O)NCCc1c[nH]c2ccccc12 | 23.4% (active) |
| N/C(Cc1ccc([N+](=O)[O-])cc1)=N\OC(=O)COc1ccc2ccccc2c1 | 11.5% |
| O=C(OCc1ccc(-c2ccccc2)cc1)c1cccc(O)c1 | 22.9% (active) |
| COc1ccc(S(=O)(=O)N2CCCCC2)cc1Br | 10.7% |
| CCCN(CC(=O)NC(=O)NC1CCCCC1)CC(=O)Nc1cc(Cl)ccc1Cl | 43.7% (active) |
| CC(C)N(C(=O)[C@H]1C[C@H](CC(=O)NC(C)(C)C)C(=O)N2CCc3c([nH]c4ccc(Cl)cc34)[C@]12C)C(C)C | 15.5% |
| C=C(C)COc1ccc(-c2n[nH]c(C)c2-c2ccccc2)c(O)c1 | 40.8% (active) |
| O=C(c1ccccc1)N1CCN(c2ccc([N+](=O)[O-])c(NCc3ccco3)c2)CC1 | 14.8% |
| Cc1ccc(/C=N/NC(=O)CSc2nc3ccccc3o2)cc1 | 5.15% |
| COc1ccc(-c2ccc(CN3C(CC(C)C)C(=O)N(Cc4cn(CC5CCCCC5)nn4)CCS3(=O)=O)cc2)cc1 (stereo not given) | 26.9% (active) |
| C=CCC[C@@H](Cc1ccc(F)cc1)C(=O)OC[C@H](Cc1c[nH]c2ccccc12)NC(=O)[C@@H](CC=C)CC(=O)N(CCO)Cc1ccccc1 | 35.2% (active) |
| O=C(Cc1ncc(C(F)(F)F)cc1Cl)Nc1cccc(Br)c1 | 6.87% |
| CC(C)Oc1cc(F)ccc1-c1cc(C(=O)Nc2cccc(Cl)c2)[nH]n1 | 25.8% (active) |
| COc1ccc(-c2cc(C3CCN(c4ncccc4[N+](=O)[O-])CC3)[nH]n2)cc1 | 27.1% (active) |
| Cn1nc(C(F)(F)F)c(C(=O)Nc2cccc(C(F)(F)F)c2)c1SCc1ccc(Cl)cc1 | 37.8% (active) |
| NNC(=O)C1CCCn2c1nc1sc3c(c1c2=O)CCCC3 (stereo not given) | -9.79% |
| Cc1ccc(S(=O)(=O)NCCSc2ccccc2)cc1[N+](=O)[O-] | 6.91% |
| CC(C)C(=O)Nc1cccc(NC(=S)NC(=O)C(c2ccccc2)c2ccccc2)c1 | 31.3% (active) |
| Cc1ccccc1C(=O)Nc1ccccc1Sc1ccccc1 | 10.7% |
| CN(C)S(=O)(=O)c1cccc(NC(=O)COC(=O)C2(c3ccccc3F)CCCC2)c1 | 28% (active) |
| Cc1ccc(-c2n[nH]c(=S)n2/N=C/c2cc3c(cc2[N+](=O)[O-])OCO3)cc1 | 4.16% |
| CCOc1ccc(Nc2nc(Cc3nnc(SCC(=O)c4ccc(C)cc4)o3)cs2)cc1 | 17.9% |
| COc1cccc(NC(=O)C2C(c3ccccc3)C2(Cl)Cl)c1 (stereo not given) | 34.2% (active) |
| COc1ccc(CN(C)C(=O)CC(c2ccccc2)c2ccccc2)cc1 | 7.1% |
| COc1ccccc1C(=O)NCC(=O)OCC(=O)NNC(=O)c1ccc(Br)cc1 | 3.18% |

| SMILES | inhibition |
| --- | --- |
| Cc1onc(C(=O)NN)c1-c1csc(COc2ccccc2)n1 | -5.47% |
| CCCCCC(=O)N1C[C@H](O)[C@@H](n2cc(COC(=O)c3ccccc3)nn2)C[C@@H]1c1ccc(C)cc1 | 22.1% (active) |
| COc1ccc(C(=O)NN2C(=O)C3C(c4ccccc4)C=CC(c4ccccc4)C3C2=O)cc1 (stereo not given) | 25.6% (active) |
| O=C(NCc1ccccc1)C1=C[C@@H](c2ccc(C(F)(F)F)cc2)C[C@@H](OCc2ccc(CO)cc2)O1 | 44.5% (active) |
| CC1(Cc2cccc(C#N)c2)C(=O)Nc2ccc(-c3cccc(C(F)(F)F)c3)cc21 (stereo not given) | 36.6% (active) |
| C=CCC[C@@H](Cc1ccc(F)cc1)C(=O)O[C@H](CNC(=O)[C@H](CC=C)CC(=O)N(CCO)Cc1ccccc1)c1ccccc1 | 45.3% (active) |
| O=C(CSc1nc(Nc2ccccc2)nc(N2CCOCC2)n1)Nc1cc(Cl)ccc1O | 33.4% (active) |
| COc1cc(NC(=O)CCS(=O)(=O)c2ccc3c(c2)oc(=O)n3C)cc(OC)c1 | 11.3% |
| Cc1cc(C)cc(NS(=O)(=O)c2ccc(Oc3ncc(C(F)(F)F)cc3Cl)cc2)c1 | 39% (active) |
| Cc1cc(C)cc(NC(=S)NCCc2c[nH]c3ccccc23)c1 | 14% |
| NS(=O)(=O)c1ccc(NC(=O)COC(=O)C2(c3ccc(F)cc3)CCCC2)cc1 | 24.3% (active) |
| CN(C(=O)c1cccc(NC(=O)Cc2cccc([N+](=O)[O-])c2)c1)C1CCCCC1 | 19.9% (active) |
| COCCNC(=O)C(c1ccc(C)o1)N(Cc1ccccc1)C(=O)Cn1nnc2ccccc21 (stereo not given) | -7.67% |
| Cc1nnc(SCC(=O)Nn2cnnc2)s1 | -7.63% |
| C[C@@H]1CN([C@H](C)CO)C(=O)c2cc(-c3ccc(F)cc3)cnc2O[C@H]1CN(C)C(=O)c1ccc(F)cc1 | 12.7% |
| Cc1ccc(NC(=S)NNC(=O)CSc2nnc(SCc3ccccc3Cl)s2)cc1 | 37.1% (active) |
| COC(=O)N(C)C[C@@H]1OCc2cnnn2CCCC(=O)N([C@@H](C)CO)C[C@@H]1C | -8.98% |
| CCCn1nc(C(=O)NNC(=O)CSCC(=O)Nc2cc(C)on2)c2ccccc2c1=O | -0.39% |
| COc1ccc(CC(=O)c2ccc(O)cc2O)cc1OC | 6.86% |
| O=C(C[C@H]1C(=O)N(c2ccc(F)c(F)c2)C[C@@H]1Cc1ccccc1)Nc1ccccc1 | 26.5% (active) |
| Cc1ccc(-n2c(COc3ccccc3)nnc2SCC(=O)Nc2ccc3c(c2)OCCO3)cc1 | 25.8% (active) |
| Cc1ccc(C(=O)Nc2ccc(C)c(S(=O)(=O)N(C)C)c2)s1 | 19.2% |
| CCOc1ccc(-n2c(SCC(=O)Nc3cc(C)c(NC(=O)c4ccccc4)cc3OC)nnc2-c2cccs2)cc1 | 8.96% |
| COc1ccc(C(N)c2csc(NC(=O)Nc3cccc(C(F)(F)F)c3)n2)cc1 (stereo not given) | 14.4% |
| O=C(CSc1nnc(Nc2ccccc2)s1)Nc1cccnc1Cl | 10.6% |
| COc1cccc(CNc2nc(C(F)(F)F)nc3ccccc23)c1 | 8.29% |
| CCOc1ccc(OCC)c(-c2c(=O)n(OCc3ccc(Cl)cc3)c3ccccc3[n+]2[O-])c1 | -2.21% |

| SMILES | inhibition |
| --- | --- |
| COc1ccc(C(=O)Nc2ccc(C3(C#N)CCCC3)cc2)cc1OC | -1.52% |
| COc1ccc(C(CNC(=O)c2cc(S(=O)(=O)Nc3cccc(C)c3)ccc2C)N2CCCC2)cc1 (stereo not given) | 6.83% |
| CCn1c(Cc2cccs2)nnc1SCC(=O)c1ccc(C)cc1 | 2.71% |
| COc1ccc(Cn2cc(CN3CCS(=O)(=O)N(Cc4ccc(-c5cccc(Cl)c5)cc4)C(C)C3=O)nn2)cc1 (stereo not given) | 18% |
| O=C(COC(=O)CCCSc1nc2ccccc2[nH]1)Nc1ccc(Oc2ccccc2)cc1 | 39.3% (active) |
| COc1ccc(S(=O)(=O)N2CCN(C(C)C(=O)Nc3ccc(C(C)C)cc3)CC2)cc1 (stereo not given) | 20.5% (active) |
| O=C(CSCc1ccc(Br)cc1)Nc1ccc(S(=O)(=O)N2CCCCCC2)cc1 | 23% (active) |
| O=C1[C@H]2[C@@H](c3ccc(C(F)(F)F)cc3)N[C@]3(CCCN(Cc4ccc(Br)cc4)C3=O)[C@H]2C(=O)N1Cc1ccccc1 | 32.2% (active) |
| C=CCOc1ccccc1/C=N/NC(=O)Cc1ccccc1 | -0.63% |
| CCOc1ccc(N2C(=O)CC(N(CCc3ccc(OC)c(OC)c3)C(=S)Nc3ccccc3)C2=O)cc1 (stereo not given) | 4.08% |
| CCOC(=O)c1c(Cc2ccc(Cl)cc2)c[nH]c1C | 19.5% |
| Cc1ccc(S(=O)(=O)N2CCN(C(=O)COC(=O)c3c(C)cc(C)cc3C)CC2)c(C)c1 | 18.9% |
| COc1ccc([C@@H]2[C@@H]3C(=O)N(C(C)(C)C)C(=O)[C@@H]3[C@]3(Cc4ccccc4)C(=O)N(c4cccc(Br)c4)C(=O)N23)cc1 | 28.6% (active) |
| O=C(COc1ccc(Cl)cc1)N1CCN(c2cccc(C(F)(F)F)c2)CC1 | 18.6% |
| S=C(NCc1ccc(Cl)cc1)NC12CC3CC(CC(C3)C1)C2 | 22.6% (active) |
| Cc1ccc(-c2nnc(SCC(=O)Nc3ccc(Oc4ccccc4)cc3)n2Cc2ccco2)cc1 | 30.9% (active) |
| COc1ccc(C(=O)C2CCCN(S(=O)(=O)c3cccc(C)c3)C2)c(C)c1 (stereo not given) | 11.7% |
| CCN1C(=O)C(CC(=O)Nc2cc(C)ccc2C)SC1=Nc1ccc(S(N)(=O)=O)cc1 (stereo not given) | 5.34% |
| O=C(COC(=O)c1ccccc1)Nc1ccccc1Sc1ccccc1 | 20.3% (active) |
| CC[C@@]12C(=O)N(c3ccccc3)C(=O)N1[C@H](c1ccc(Br)cc1)[C@@H]1C(=O)N(C(C)(C)C)C(=O)[C@@H]12 | 6.71% |
| Cc1ccc(C)c(NC(=S)NNC(=S)Nc2ccc(C(C)C)cc2)c1 | 32.5% (active) |
| COC(C(=O)Nc1ccc(S(=O)(=O)Nc2ccc(C)c(C)c2)cc1)c1ccccc1 (stereo not given) | 29.4% (active) |
| CCOc1ccccc1CNS(=O)(=O)c1cc(-c2cc(C)no2)ccc1C | 1.34% |
| Clc1ccc(C(Cn2ccnc2)OCc2ccsc2Cl)c(Cl)c1 (stereo not given) | 22.7% (active) |
| CC(=O)Nc1ccc(S(=O)(=O)N2CCN(CCCOc3cc(C)ccc3C)CC2)cc1 | 12.4% |
| C=CC[C@H](CC(=O)N(CCO)Cc1ccccc1)C(=O)N[C@@H](COC(=O)[C@@H](CC=C)Cc1ccc(F)cc1)Cc1ccccc1 | 25.1% (active) |

From PubChem BioAssay AID743256 (The Scripps Research Institute Molecular Screening Center, 2014)
